Laboratory results taken from ChEMBL document CHEMBL4270642, “Boronic ester-linked macrocyclic lipopeptides as serine protease inhibitors targeting Escherichia coli type I signal peptidase” (Eur J Med Chem, 2018).
≈ marks a conversion by molar mass, not a printed value. Square brackets hold non-standard residues; d marks the D form. Peptide text beside a SMILES is read from it. * marks the point of attachment. Benzoyl(4-(4-hexylphenyl)) = CCCCCCc1ccc(-c2ccc(C(=O)*)cc2)cc1; boroAla = C[C@H](N*)B(O)O; Orn = NCCC[C@H](N)C(=O)O

What was measured:
[1] = target: Signal peptidase I (Escherichia coli K-12) (UniProt P00803); experiment: Inhibition of Escherichia coli type 1 signal peptidase lepB assessed as residual activity at 2.5 uM preincubated for 10 mins followed by Dabcyl-VGGTATAYGAFSRPGLE-(EDANS)-OH substrate addition measured after 2 hrs by FRET based assay (reference value: 100%)
Sequence of Signal peptidase I (Escherichia coli K-12) (P00803 whole entry): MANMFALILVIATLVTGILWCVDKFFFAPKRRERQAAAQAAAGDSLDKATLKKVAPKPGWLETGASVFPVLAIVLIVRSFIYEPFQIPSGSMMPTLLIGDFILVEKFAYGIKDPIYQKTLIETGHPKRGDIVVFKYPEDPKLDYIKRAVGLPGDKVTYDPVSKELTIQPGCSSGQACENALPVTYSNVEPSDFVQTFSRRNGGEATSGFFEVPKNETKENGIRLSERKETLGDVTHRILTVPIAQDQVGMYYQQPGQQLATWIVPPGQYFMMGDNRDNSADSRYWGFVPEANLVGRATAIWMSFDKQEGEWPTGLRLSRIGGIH
In short: (§1)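 EcLepB (about 50 nM estimated) preincubated 10 min with compound. Reaction started with Dabcyl/EDANS FRET peptide at 8 µM final (Km 20 µM). Fluorescence followed continuously at 535 nm, 22 °C, for 2 h. Cleavage rates plotted against inhibitor concentration; IC50 from non-linear regression of sigmoidal dose-response curves.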

Escherichia coli [2] = experiment: Antibacterial activity against tolC deficient Escherichia coli CH3130 after 16 to 20 hrs by broth microdilution method; format: functional
In short: (§2)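 Broth microdilution in cation-adjusted Mueller-Hinton II per EUCAST/CLSI; two-fold compound series 64 down to 0.25 µg/mL final. Inoculum from fresh colonies (non-selective agar, 18-24 h, 35 ± 2 °C), adjusted to 0.5 McFarland, diluted to about 5 × 10^5 CFU/mL final. Static incubation 16-20 h at 35 ± 2 °C; MIC read visually as complete growth inhibition against medium-only wells.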

[3] = target: Signal peptidase I (Escherichia coli K-12) (UniProt P00803); experiment: Inhibition of Escherichia coli type 1 signal peptidase lepB assessed as residual activity at 0.0781 uM preincubated for 10 mins followed by Dabcyl-VGGTATAYGAFSRPGLE-(EDANS)-OH substrate addition measured after 2 hrs by FRET based assay (reference value: 100%); in short: as §1
HepG2 = experiment: Cytotoxicity against human HepG2 cells after 72 hrs by FMSA; format: cell-based; settings: HepG2, 72 h
In short: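 HepG2 (ATCC) grown in EMEM with 10% FBS, pen/strep, 2 mM L-glutamine, used up to 20 passages. Seeded at 1000 cells/well, cultured overnight, then dosed acoustically from DMSO stocks. Eight two-fold dilutions in duplicate from top 64 or 32 µM; 72 h at 37 °C, 5% CO2. Fluorescein diacetate hydrolysis read at ex 485/em 530 nm; IC50 by non-linear regression.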

Pseudomonas aeruginosa [4] = experiment: Antibacterial activity against Pseudomonas aeruginosa PAO1 after 16 to 20 hrs by broth microdilution method; format: functional; in short: as §2
Escherichia coli [5] = experiment: Antibacterial activity against Escherichia coli ATCC 25922 after 16 to 20 hrs by broth microdilution method; format: functional; in short: as §2
[6] = target: Signal peptidase I (Escherichia coli K-12) (UniProt P00803); experiment: Inhibition of Escherichia coli type 1 signal peptidase lepB assessed as residual activity at 0.0391 uM preincubated for 10 mins followed by Dabcyl-VGGTATAYGAFSRPGLE-(EDANS)-OH substrate addition measured after 2 hrs by FRET based assay (reference value: 100%); in short: as §1
[7] = target: Signal peptidase I (Escherichia coli K-12) (UniProt P00803); experiment: Inhibition of Escherichia coli type 1 signal peptidase lepB assessed as residual activity at 1.25 uM preincubated for 10 mins followed by Dabcyl-VGGTATAYGAFSRPGLE-(EDANS)-OH substrate addition measured after 2 hrs by FRET based assay (reference value: 100%); in short: as §1
[8] = target: Signal peptidase I (Escherichia coli K-12) (UniProt P00803); experiment: Inhibition of Escherichia coli type 1 signal peptidase lepB assessed as residual activity at 0.0195 uM preincubated for 10 mins followed by Dabcyl-VGGTATAYGAFSRPGLE-(EDANS)-OH substrate addition measured after 2 hrs by FRET based assay (reference value: 100%); in short: as §1
[9] = target: Signal peptidase I (Escherichia coli K-12) (UniProt P00803); experiment: Inhibition of Escherichia coli type 1 signal peptidase lepB assessed as residual activity at 0.1563 uM preincubated for 10 mins followed by Dabcyl-VGGTATAYGAFSRPGLE-(EDANS)-OH substrate addition measured after 2 hrs by FRET based assay (reference value: 100%); in short: as §1
Escherichia coli [10] = experiment: Antibacterial activity against Escherichia coli D22 CGSG 5163 harboring Ips mutant after 16 to 20 hrs by broth microdilution method; format: functional
In short: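 Broth microdilution in cation-adjusted Mueller-Hinton II broth, following EUCAST and CLSI guidelines. Two-fold series at final concentrations 64 down to 0.25 µg/mL, with medium-only and growth controls. Inoculum from fresh colonies (18-24 h, 35 °C ± 2 °C) adjusted to 0.5 McFarland, final ≈5 × 10^5 CFU/mL. Plates incubated unshaken 16-20 h at 35 °C ± 2 °C. MIC read visually as complete inhibition of growth.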

[11] = target: Signal peptidase I (Escherichia coli K-12) (UniProt P00803); experiment: Inhibition of Escherichia coli type 1 signal peptidase lepB assessed as residual activity at 0.0049 uM preincubated for 10 mins followed by Dabcyl-VGGTATAYGAFSRPGLE-(EDANS)-OH substrate addition measured after 2 hrs by FRET based assay (reference value: 100%); in short: as §1
[12] = target: Signal peptidase I (Escherichia coli K-12) (UniProt P00803); experiment: Inhibition of Escherichia coli type 1 signal peptidase lepB assessed as residual activity at 0.0098 uM preincubated for 10 mins followed by Dabcyl-VGGTATAYGAFSRPGLE-(EDANS)-OH substrate addition measured after 2 hrs by FRET based assay (reference value: 100%); in short: as §1
[13] = target: Signal peptidase I (Escherichia coli K-12) (UniProt P00803); experiment: Inhibition of Escherichia coli type 1 signal peptidase lepB assessed as residual activity at 5 uM preincubated for 10 mins followed by Dabcyl-VGGTATAYGAFSRPGLE-(EDANS)-OH substrate addition measured after 2 hrs by FRET based assay (reference value: 100%); in short: as §1
[14] = target: Signal peptidase I (Escherichia coli K-12) (UniProt P00803); experiment: Inhibition of Escherichia coli type 1 signal peptidase lepB assessed as residual activity at 0.0012 uM preincubated for 10 mins followed by Dabcyl-VGGTATAYGAFSRPGLE-(EDANS)-OH substrate addition measured after 2 hrs by FRET based assay (reference value: 100%); in short: as §1
Staphylococcus aureus = experiment: Antibacterial activity against Staphylococcus aureus ATCC 29213 after 16 to 20 hrs by broth microdilution method; format: functional; in short: as §2
[15] = Hemolytic activity in human RBC at 100 uM after 45 mins by spectrophotometric method relative to control; format: ADME, cell-based, Erythrocyte; settings: red blood cells (erythrocytes), read-out: Activity
In short: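 Heparinized human blood; red cells washed three times in Tyrode buffer pH 7.4. Compound at 100 µM final with 1% DMSO and 50% RBC, shaken (250 rpm) 45 min at 37 °C. Cells pelleted (1000 × g, 10 min); supernatant haemoglobin at 540 nm. Percent lysis relative to buffer-only and 2% Triton X-100 controls.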

[16] = target: Signal peptidase I (Escherichia coli K-12) (UniProt P00803); experiment: Inhibition of Escherichia coli type 1 signal peptidase lepB assessed as residual activity at 0.625 uM preincubated for 10 mins followed by Dabcyl-VGGTATAYGAFSRPGLE-(EDANS)-OH substrate addition measured after 2 hrs by FRET based assay (reference value: 100%); in short: as §1
[17] = target: Signal peptidase I (Escherichia coli K-12) (UniProt P00803); experiment: Inhibition of Escherichia coli type 1 signal peptidase lepB assessed as residual activity at 0.0006 uM preincubated for 10 mins followed by Dabcyl-VGGTATAYGAFSRPGLE-(EDANS)-OH substrate addition measured after 2 hrs by FRET based assay (reference value: 100%); in short: as §1
[18] = target: Signal peptidase I (Escherichia coli K-12) (UniProt P00803); experiment: Inhibition of Escherichia coli type 1 signal peptidase lepB assessed as residual activity at 10 uM preincubated for 10 mins followed by Dabcyl-VGGTATAYGAFSRPGLE-(EDANS)-OH substrate addition measured after 2 hrs by FRET based assay (reference value: 100%); in short: as §1
[19] = target: Signal peptidase I (Escherichia coli K-12) (UniProt P00803); experiment: Inhibition of Escherichia coli type 1 signal peptidase lepB assessed as residual activity at 0.0024 uM preincubated for 10 mins followed by Dabcyl-VGGTATAYGAFSRPGLE-(EDANS)-OH substrate addition measured after 2 hrs by FRET based assay (reference value: 100%); in short: as §1
Signal peptidase I = Signal peptidase I (Escherichia coli K-12, UniProt P00803); experiment: Inhibition of Escherichia coli type 1 signal peptidase lepB preincubated for 10 mins followed by Dabcyl-VGGTATAYGAFSRPGLE-(EDANS)-OH substrate addition measured after 2 hrs by FRET based assay; in short: as §1
Sequence of Signal peptidase I (P00803 whole entry): as above

Klebsiella pneumoniae = experiment: Antibacterial activity against Klebsiella pneumoniae ATCC 13883 after 16 to 20 hrs by broth microdilution method; format: functional; in short: as §2
[20] = target: Signal peptidase I (Escherichia coli K-12) (UniProt P00803); experiment: Inhibition of Escherichia coli type 1 signal peptidase lepB assessed as residual activity at 0.3125 uM preincubated for 10 mins followed by Dabcyl-VGGTATAYGAFSRPGLE-(EDANS)-OH substrate addition measured after 2 hrs by FRET based assay (reference value: 100%); in short: as §1
Pseudomonas aeruginosa [21] = experiment: Antibacterial activity against efflux defective Pseudomonas aeruginosa PAO750 after 16 to 20 hrs by broth microdilution method; format: functional; in short: as §2
Acinetobacter baumannii = experiment: Antibacterial activity against Acinetobacter baumannii ATCC 19606 after 16 to 20 hrs by broth microdilution method; format: functional; settings: ATCC 19606 = CIP 70.34 = JCM 6841; in short: as §2

SMILES | Activity [1] [%] | MIC (Escherichia coli [2]) [µg/mL] | Activity [3] [%] | IC50 (HepG2) [nM] | MIC (Pseudomonas aeruginosa [4]) [µg/mL] | MIC (Escherichia coli [5]) [µg/mL] | Activity [6] [%] | Activity [7] [%] | Activity [8] [%] | Activity [9] [%] | MIC (Escherichia coli [10]) [µg/mL] | Activity [11] [%] | Activity [12] [%] | Activity [13] [%] | Activity [14] [%] | MIC (Staphylococcus aureus) [µg/mL] | hemolysis at 0.75 h, 100 µM [15] [%] | Activity [16] [%] | Activity [17] [%] | Activity [18] [%] | other results
CCCCCCc1ccc(-c2ccc(C(=O)N[C@@H](CCCN)C(=O)N[C@H](C(=O)N[C@@H](C)C(=O)N[C@@H](CC(N)=O)C(=O)N[C@@H](C)B(O)O)[C@@H](C)O)cc2)cc1 ({Benzoyl(4-(4-hexylphenyl))}-[Orn]TAN-boroAla) | 8.8 | 1 (≈ 1.33 µM) | 25.7 | 10100 | 64 (≈ 84.9 µM) | 8 (≈ 10.6 µM) | 57.5 | 15.6 | 84.8 | 19.2 | 0.5 (≈ 0.663 µM) | 93.9 | 89.3 | 6.7 | 97.7 | 0.025 (≈ 0.0332 µM) | 4.8 | 20.6 | 95.9 | 5.8 | Activity [19]: 87%; IC50 (Signal peptidase I): 52 nM; MIC (Klebsiella pneumoniae): 2 µg/mL (≈ 2.65 µM); Activity [20]: 20.3%; MIC (Pseudomonas aeruginosa [21]): 16 µg/mL (≈ 21.2 µM); MIC (Acinetobacter baumannii): 4 µg/mL (≈ 5.31 µM)
CCCCCCc1ccc(-c2ccc(C(=O)N[C@@H](CCCN)C(=O)N(C)[C@H](C(=O)N[C@@H](C)C(=O)N[C@H]3Cc4cn(nn4)CCCN4C[C@@H]5OB(O[C@@H]5C4)[C@H](C)NC3=O)[C@@H](C)O)cc2)cc1 | 18.2 | 16 (≈ 17.8 µM) | 52.1 | 8500 | > 64 | 64 (≈ 71.2 µM) | 69.9 | 23.6 | 75.7 | 40 | 32 (≈ 35.6 µM) | 92.7 | 88.1 | 8 | 95.3 | 32 (≈ 35.6 µM) | 9.6 | 30.7 | 95.8 | 3.7 | Activity [19]: 95.7%; IC50 (Signal peptidase I): 98 nM; MIC (Klebsiella pneumoniae): 32 µg/mL (≈ 35.6 µM); Activity [20]: 34.2%; MIC (Pseudomonas aeruginosa [21]): 64 µg/mL (≈ 71.2 µM); MIC (Acinetobacter baumannii): 64 µg/mL (≈ 71.2 µM)
CCCCCCc1ccc(-c2ccc(C(=O)N[C@@H](CCCN)C(=O)N[C@H](C(=O)N[C@@H](C)C(=O)N[C@H]3Cc4cn(nn4)CCCN4C[C@@H]5OB(O[C@@H]5C4)[C@H](C)NC3=O)[C@@H](C)O)cc2)cc1 | 28.1 | 8 (≈ 9.04 µM) | 42.8 | 4000 | > 64 | 32 (≈ 36.2 µM) | 47.9 | 32.8 | 68.6 | 47.3 | 8 (≈ 9.04 µM) | 80.9 | 76.7 | 14.9 | 85.6 | 32 (≈ 36.2 µM) | 17.4 | 35.3 | 89.5 | 5.6 | Activity [19]: 86.2%; IC50 (Signal peptidase I): 105 nM; MIC (Klebsiella pneumoniae): 32 µg/mL (≈ 36.2 µM); Activity [20]: 43%; MIC (Pseudomonas aeruginosa [21]): 64 µg/mL (≈ 72.3 µM); MIC (Acinetobacter baumannii): 16 µg/mL (≈ 18.1 µM)
CCCCCCc1ccc(-c2ccc(C(=O)N[C@@H](Cc3cnc[nH]3)C(=O)N[C@H](C(=O)N[C@@H](C)C(=O)N[C@H]3Cc4cn(nn4)CCCN4C[C@@H]5OB(O[C@@H]5C4)[C@H](C)NC3=O)[C@@H](C)O)cc2)cc1 | 27.8 | > 64 | 66.2 | 5400 | > 64 | > 64 | 76.7 | 34.1 | 81 | 52 | 64 (≈ 70.5 µM) | 90.8 | 91.4 | 25 | 94 | > 64 | 4.1 | 34.2 | 94.5 | 20.8 | Activity [19]: 94.7%; IC50 (Signal peptidase I): 107 nM; MIC (Klebsiella pneumoniae): > 64 µg/mL; Activity [20]: 39.7%; MIC (Pseudomonas aeruginosa [21]): > 64 µg/mL; MIC (Acinetobacter baumannii): > 64 µg/mL
